Values joined by “and” are separate entries in the source; they are usually repeats but may differ in a detail not shown here. Equal values may be shown once. Active and inactive are the calls of the source. The calls are words filed in the database; no cut-off is given here.
What was measured:
[1] = biological target: T1, Carbonic anhydrase 2 (Homo sapiens, UniProt P00918); assay: Inhibition of human carbonic anhydrase II; conditions: read-out: I50
Outline: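 CA II was affinity-purified from human erythrocytes. CO2 hydration was assayed by pH stat in 0.02 M Tris chloride, pH 8.6, at 2 °C with CO2–air (5:95) bubbled at 150 mL/min. The 0.025 N NaOH volume needed to hold pH 8.3 over 3 min was recorded, with inhibitor added before enzyme. I50 was read from semilog plots of % inhibition versus log concentration.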

[2] = biological target: T1, Carbonic anhydrase 2; assay: Compound was tested in vitro for binding affinity against human carbonic anhydrase II; (ki*10e-9)
Outline: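 Fluorescence competition against dansylamide used purified human erythrocyte CA II (1×10^-7 M) and dansylamide (2×10^-6 M) in pH 7.4, 0.1 ionic strength phosphate buffer at 37 °C. Excitation was 280 nm and emission 460 nm, with stepwise addition of test compound in buffer.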

[3] = system: Oryctolagus cuniculus; assay: Ability to penetrate the albino rabbit eye and to inhibit the target enzyme in an homogenate of the iris-ciliary body at 1 hr postdosing, ex vivo when dosed in 0.1% aqueousi (hydroxymethyl) cellulose.; format: functional
Outline: (§1)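 Albino rabbits received one 50 μL drop of test suspension topically; 1 h after dosing the iris-ciliary body was homogenized and its carbonic anhydrase activity measured ex vivo. Screening used 0.5%, with lower concentrations for some compounds. Reference suspensions were given as 0.1% in 0.5% aqueous (hydroxyethyl)cellulose.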

[4] = system: Oryctolagus cuniculus; assay: Ability to penetrate the albino rabbit eye and to inhibit the target enzyme in an homogenate of the iris-ciliary body at 1 hr postdosing, ex vivo when dosed in 0.5% aqueousi (hydroxymethyl) cellulose.; format: functional; outline: as §1
[5] = Aqueous solubility (25 degree C); format: physicochemical; conditions: read-out: S
[6] = Partition coefficient (logD7.4); format: physicochemical; conditions: octanol/water, pH 7.4
Outline: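 Compound was equilibrated between 1-octanol and 0.1 ionic strength pH 7.4 phosphate buffer; each phase was quantified by UV spectrophotometry.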

[7] = Solubility (pH 7.4, 25 degree C); format: physicochemical; conditions: buffer, read-out: S
[8] = Ionization constant (pKa); format: physicochemical
Outline: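 The half-neutralization point was found by titration with 0.5 N NaOH and 0.5 N HCl in 30% EtOH–H2O using a glass electrode.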

[9] = species on record: Oryctolagus cuniculus; assay: Maximum Intraocular pressure reduction in alpha-CT rabbits at the dose (as a 50 microL drop of suspension in 0.5% aqueous cellulose); format: functional
Outline: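 α-Chymotrypsinized rabbits received a 50 μL topical drop of test suspension. IOP was read before dosing and at 0.5, 1, 2, 3, 4 and 5 h after. The value is the maximum fall from the pre-dose reading. Parallel control groups got a drop of 0.5% aqueous (hydroxyethyl)cellulose.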

[10] = Solubility measured in water; format: physicochemical; conditions: read-out: S
Outline: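 Solubility was measured in water at 25 °C.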

| Structure (SMILES) | IC50 [1] | Ki [2] | Inhibition [3] | Inhibition [4] | solubility [5] | logD [6] | solubility [7] | pKa [8] | Max IOP reduction [9] | solubility [10] |
| --- | --- | --- | --- | --- | --- | --- | --- | --- | --- | --- |
| CC(C)CNCc1ccc(S(=O)(=O)c2csc(S(N)(=O)=O)c2)cc1.Cl | 13 nM | 6.5 nM | 63% | 87% |  |  |  |  |  |  |
| CC(C)CCNCc1cccc(C(=O)c2csc(S(N)(=O)=O)c2)c1.Cl | 9 nM |  |  | 82% |  |  |  |  |  |  |
| Cl.NS(=O)(=O)c1cc(C(=O)c2ccc(CNCc3ccccc3)cc2)cs1 | 2.4 nM |  |  | 81% |  |  |  |  |  |  |
| CCCCNCc1ccc(C(=O)c2csc(S(N)(=O)=O)c2)cc1.Cl | 12 nM |  | 68% | 95% | 2400 µg/mL | 0.568 | 460 µg/mL | 9.32 |  |  |
| Cc1ccc(S(=O)(=O)c2coc(S(N)(=O)=O)c2)cc1 | 4.2 nM |  | 36% | 96% |  |  |  |  |  |  |
| CC(C)NCc1cccc(S(=O)(=O)c2csc(S(N)(=O)=O)c2)c1.Cl | 22 nM |  |  | 71% |  |  |  |  |  |  |
| CC(C)CN(C)Cc1cc(S(=O)(=O)c2csc(S(N)(=O)=O)c2)ccc1O.Cl | 5 nM |  | 26% | 90% |  |  |  |  |  |  |
| CCN(CC)Cc1cc(S(=O)(=O)c2csc(S(N)(=O)=O)c2)ccc1O.Cl | 9 nM |  |  | 71% |  |  |  |  |  |  |
| CC(C)CNCc1ccc(C(=O)c2csc(S(N)(=O)=O)c2)cc1.Cl | 4.8 nM |  | 77% | 87% |  |  |  |  | inactive |  |
| CC(C)(C)NCc1ccc(S(=O)(=O)c2csc(S(N)(=O)=O)c2)cc1.Cl | 36 nM |  |  | 61% | 4500 µg/mL | -0.143 |  | 9.3 |  |  |
| Cc1ccc(C(=O)c2csc(S(N)(=O)=O)c2)cc1 | 2 nM |  |  | 26% |  |  |  |  |  |  |
| Cl.NS(=O)(=O)c1cc(C(=O)c2ccc(CN3CCOCC3)cc2)cs1 | 3.7 nM | 3.32 nM |  | 73% |  | 1.18 | 70 µg/mL | 9.28 | -2.2 mmHg | 12100 µg/mL |
| CC(C)CNCc1cccc(S(=O)(=O)c2csc(S(N)(=O)=O)c2)c1.Cl | 12 nM |  |  | 84% |  |  |  |  |  |  |
| CN1CCN(Cc2ccccc2S(=O)(=O)c2csc(S(N)(=O)=O)c2)CC1.Cl | 23 nM |  | 65% | 77% | > 64000 µg/mL | 1.13 |  | 8.8 | -2.7 mmHg |  |
| CN(C)Cc1cc(S(=O)(=O)c2csc(S(N)(=O)=O)c2)ccc1O.Cl | 9 nM |  | 40% | 57% |  |  |  |  |  |  |
| Cl.NS(=O)(=O)c1cc(S(=O)(=O)c2ccc(CN3CCOCC3)cc2)cs1 | 7.6 nM | 1.43 nM |  | 83% |  | 0.978 | 850 µg/mL | 8.84 |  |  |
| Cl.NS(=O)(=O)c1cc(S(=O)(=O)c2ccc(CNCc3ccccn3)cc2)cs1 | 8 nM |  | 75% | 92% |  |  |  |  |  |  |
| CN(C)Cc1cc(S(=O)(=O)c2coc(S(N)(=O)=O)c2)ccc1O.Cl | 7 nM | 2.34 nM and 4.9 nM | 78% | 81% |  |  |  |  |  |  |
| NS(=O)(=O)c1cc(S(=O)(=O)c2ccc(O)cc2)co1 | 4.2 nM |  | 100% | 54% |  |  |  |  |  |  |
| Cl.NS(=O)(=O)c1cc(C(=O)c2cccc(CN3CCOCC3)c2)cs1 | 5 nM | 10.8 nM |  | 90% | 4800 µg/mL | 1.11 |  | 9.03 |  |  |

| Structure (SMILES) | IC50 [1] | Ki [2] | Inhibition [3] | Inhibition [4] | solubility [5] | logD [6] | solubility [7] | pKa [8] | Max IOP reduction [9] | solubility [10] |
| --- | --- | --- | --- | --- | --- | --- | --- | --- | --- | --- |
| CCC(C)NCc1cccc(S(=O)(=O)c2csc(S(N)(=O)=O)c2)c1.Cl (stereo not given) | 26 nM |  |  | 72% | 20000 µg/mL | 0.477 |  | 9.05 | -2.3 mmHg |  |
| COc1ccc(S(=O)(=O)c2coc(S(N)(=O)=O)c2)cc1 | 2.5 nM |  | 95% | 68% and 97% |  | 1.17 |  | 6.32 |  |  |
| CC(C)CNCc1ccc(S(=O)(=O)c2csc(S(N)(=O)=O)c2)cc1O | 14 nM |  |  |  |  |  |  |  |  |  |
| CCN(CC)Cc1cc(S(=O)(=O)c2coc(S(N)(=O)=O)c2)ccc1O.Cl | 10 nM | 4 nM | 58% | 82% |  |  |  |  |  |  |
| COc1ccc(C(=O)c2coc(S(N)(=O)=O)c2)cc1 | 2 nM |  | 13% | 67% |  |  |  |  |  |  |
| CC(C)CN(C)Cc1cc(C(=O)c2csc(S(N)(=O)=O)c2)ccc1O.Cl | 9 nM |  |  | 58% |  |  |  |  |  |  |
| CC(C)CNCc1cccc(C(=O)c2csc(S(N)(=O)=O)c2)c1.Cl | 13 nM | 14.5 nM |  | 68% |  |  |  |  |  |  |
| CN(C)Cc1cc(C(=O)c2csc(S(N)(=O)=O)c2)ccc1O.Cl | 6.4 nM | 34.4 nM |  | 59% |  |  |  |  |  |  |
| COc1ccc(C(=O)c2csc(S(N)(=O)=O)c2)cc1 | 3.2 nM |  |  | 31% |  |  |  |  |  |  |
| CCN(CC)Cc1ccc(S(=O)(=O)c2csc(S(N)(=O)=O)c2)cc1O.Cl | 16 nM |  |  | 84% |  |  |  |  |  |  |
| NS(=O)(=O)c1cc(S(=O)(=O)c2ccc(O)cc2)cs1 | 5 nM | 8 nM |  | 82% |  |  |  | 9.2 |  |  |
| CCN(CC)Cc1cc(C(=O)c2csc(S(N)(=O)=O)c2)ccc1O.Cl | 7 nM | 18.6 nM | 54% | 55% |  |  |  |  |  |  |
| NS(=O)(=O)c1cc(S(=O)(=O)c2cccc(O)c2)cs1 | 2.1 nM |  |  | 86% |  |  |  |  |  |  |
| CCCCNCc1ccc(S(=O)(=O)c2csc(S(N)(=O)=O)c2)cc1.Cl | 29 nM |  | 48% | 87% |  |  |  |  |  |  |
| Cl.NS(=O)(=O)c1cc(S(=O)(=O)c2ccccc2CNCc2ccccn2)cs1 | 15 nM |  | 88% | 88% |  |  |  |  | -6.5 mmHg |  |
| Cc1ccc(S(=O)(=O)c2csc(S(N)(=O)=O)c2)cc1 | 3.2 nM |  |  | 86% |  |  |  |  |  |  |
| CC(C)CNCc1ccccc1S(=O)(=O)c1csc(S(N)(=O)=O)c1.Cl | 18 nM | 21.1 nM | 47% | 62% |  |  |  |  |  |  |
| COc1ccc(S(=O)(=O)c2csc(S(N)(=O)=O)c2)cc1 | 45 nM |  |  | 68% |  |  |  | 8.78 |  |  |
| NS(=O)(=O)c1cc(C(=O)c2ccc(O)cc2)cs1 | 2.5 nM |  |  | 83% |  |  |  |  |  |  |
| CNCc1ccc(C(=O)c2csc(S(N)(=O)=O)c2)cc1.Cl | 4.5 nM |  | 13% | 67% |  |  |  |  |  |  |
